In all, about 360,000 compounds went through this assay and about 200 (0.056%) were called active.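 How the source made its calls: active means mean normalized replicate activation at least 10% and every replicate at or above 10%; inconclusive means only one of the two criteria met; inactive means mean below 10% and not all replicates reach 10%.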 The sample as a whole holds a higher share of actives than the screen did.
test: activators of inactive X chromosome reactivation, primary screen, imaging, XiGFP fibroblasts, GFP high-content imaging, set 2 (AID 743238); details: XiGFP mouse fibroblasts, % GFP-positive cells imaging, 3 d; at 7.58 µM; stronger effect = higher value; cells co-treated with 5-aza-dC sensitizer; scaled so ellipticine positive control = 100%;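 further: 0% = median of on-plate neutral control wells and 100% = ellipticine 6 µM median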
Procedure, shortened: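 Material: XiGFP fibroblasts, SV40-immortalized. Buffer or medium: DMEM plus 5-aza-dC sensitizer. Compound: single concentration per compound, delivered by pin transfer. Times: 3 days compound exposure. Controls: ellipticine 6 µM.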

| SMILES | activation |
| --- | --- |
| O=C(C[C@@H]1CC[C@H](NS(=O)(=O)c2ccc(F)cc2)[C@@H](CO)O1)NCc1ccccc1F | -0.283% (inactive) |
| CN1C(=O)c2cc(NC(=O)c3ccc(Cl)cc3)ccc2OC[C@H]2O[C@H](CC(=O)O)CC[C@H]21 | 0.521% (inactive) |
| O=C(C[C@@H]1CC[C@@H]2[C@H](COC[C@H](O)CN2C(=O)C2CC2)O1)NCc1ccncc1 | 0.085% (inactive) |
| C[C@@H]1CN([C@H](C)CO)C(=O)c2cc(NC(=O)CCCCCC(=O)Nc3ccccc3N)ccc2O[C@@H]1CN(C)S(=O)(=O)c1ccc(Cl)cc1 | -0.749% (inactive) |
| C[C@@H]1CN([C@@H](C)CO)C(=O)c2cc(NC(=O)Nc3cccc4ccccc34)ccc2O[C@H]1CN(C)Cc1ccc(Oc2ccccc2)cc1 | 0.262% (inactive) |
| Cc1noc(C)c1NC(=O)N[C@@H]1C=C[C@@H](CC(=O)Nc2ccccc2)O[C@H]1CO | 0.193% (inactive) |
| CC(C)NC(=O)N(C)C[C@@H]1Oc2c(cccc2N(C)C)C(=O)N([C@H](C)CO)C[C@@H]1C | 0.155% (inactive) |
| C[C@@H]1CCCCO[C@H](CN(C)S(C)(=O)=O)[C@@H](C)CN([C@@H](C)CO)C(=O)c2cc(NC(=O)CCC(F)(F)F)ccc2O1 | 0.0715% (inactive) |
| COc1cc(CN2CC3(CN(S(=O)(=O)c4cccs4)C3)c3c(n(C)c4cc(OC)ccc34)[C@H]2CO)cc(OC)c1 | 0.325% (inactive) |
| C[C@@H](NC(=O)C[C@@H]1C[C@@H]2c3cc(NC(=O)c4cccnc4)ccc3O[C@@H]2[C@H](CO)O1)c1ccccc1 | -0.0445% (inactive) |
| CCNC(=O)C[C@@H]1C=C[C@@H](NC(=O)C2CCOCC2)[C@@H](CO)O1 | 0.276% (inactive) |
| CCN(CC)c1ccc([N+](=O)[O-])cc1C(=O)O | -0.147% (inactive) |
| O=C(C[C@@H]1C=C[C@H](NC(=O)C2CCC2)[C@@H](CO)O1)NCC1CC1 | 0.225% (inactive) |
| O=C(N[C@@H]1CC[C@H](CCn2cc(C3CC3)nn2)O[C@H]1CO)c1cccnc1 | -0.107% (inactive) |
| COc1cccc(S(=O)(=O)N[C@H]2C=C[C@@H](CC(=O)NCc3ccccc3)O[C@@H]2CO)c1 | -0.504% (inactive) |
| COc1ccc(S(=O)(=O)Nc2ccc3c(c2)C(=O)N([C@@H](C)CO)C[C@H](C)[C@@H](CN(C)C(=O)c2ccccc2)OCCCC[C@H](C)O3)cc1 | 0.072% (inactive) |
| C[C@H](O)C#Cc1ccc2c(c1)O[C@H](CN(C)Cc1ccccn1)[C@@H](C)CN([C@@H](C)CO)S2(=O)=O | -0.095% (inactive) |

| SMILES | activation |
| --- | --- |
| CC(C)NC(=O)N1[C@H](C#N)[C@@H](c2ccc(-c3ccc(F)cc3)cc2)[C@H]1CO | 0.054% (inactive) |
| O=C(C[C@@H]1C[C@H]2c3cc(NC(=O)NC4CCCC4)ccc3O[C@H]2[C@H](CO)O1)NCc1cc(F)ccc1F | 0.0125% (inactive) |
| Cc1cccc2cc3c(N)c(C(=O)N4CCCc5ccccc54)sc3nc12 | 39.9% (active) |
| COc1ccc2c3c(n(C)c2c1)[C@H](CO)N(Cc1ccccc1)CC31CCN(C)CC1 | 0.287% (inactive) |
| CCCNC(=O)NC[C@H]1[C@H](c2ccc(C3=CCCCC3)cc2)[C@H](CO)N1C(C)=O | -0.0205% (inactive) |
| CCS(=O)(=O)N1CC(=O)N2[C@H](C1)[C@@H](c1ccc(C#Cc3ccc(F)cc3)cc1)[C@@H]2CO | 0.458% (inactive) |
| C[C@@H]1CN([C@H](C)CO)C(=O)c2cccc(NS(=O)(=O)c3ccc(Cl)cc3)c2O[C@@H]1CN(C)CC1CC1 | 0.281% (inactive) |
| COc1ccc2c3c([nH]c2c1)[C@@H](CO)N(C(C)=O)CC31CCN(Cc2ccccc2Cl)CC1 | 0.131% (inactive) |
| Cc1c(/C=N\NC(=O)c2cc3ccccc3o2)c2ccccc2n1C | 16.6% (active) |
| COc1ccccc1NC(=O)N1CC(=O)N2[C@H](CO)[C@@H](c3ccc(C#Cc4ccc(F)cc4)cc3)[C@H]2C1 | -0.0395% (inactive) |
| CCCNC(=O)C[C@H]1C[C@@H]2c3cc(NC(=O)COC)ccc3O[C@@H]2[C@@H](CO)O1 | -0.017% (inactive) |
| CO[C@@H]1CN(C)C(=O)c2cc(NC(=O)Nc3ccccc3F)ccc2OC[C@H](C)NC[C@H]1C | -0.018% (inactive) |
| C/C=C/c1ccc([C@@H]2[C@H](CO)N(CC3CCOCC3)C23CN(S(=O)(=O)CC)C3)cc1 | 0.064% (inactive) |
| O=C(c1ccccn1)N1CC2(C1)[C@@H](c1ccccc1)[C@@H](CO)N2C(=O)C1CCCCC1 | -0.0175% (inactive) |
| O=C(c1ccncc1)N1C[C@H]2[C@@H](c3ccccc31)[C@H](CO)N2C(=O)Nc1ccc(F)cc1 | 0.255% (inactive) |
| CCC(=O)Nc1ccc2c(c1)C(=O)N(C)C[C@@H](OC)[C@@H](C)CN(C(=O)CN(C)C)[C@@H](C)CO2 | 0.206% (inactive) |

From PubChem BioAssay AID743238 (Broad Institute, 2013)
